The list is not random: actives were taken first. Their share in the collection is about 4.5%.
APP 5'UTR act – activators of APP 5'UTR luciferase reporter, primary screen, SH-SY5Y cells. SH-SY5Y APP 5'UTR luciferase reporter, luminescence; zero percent = DMSO vehicle wells. activation, % at 2 µM. 190,000 tested, 1% active;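 active = activation above a set limit, based on mean plus 3 SD of controls, cut at about 140% in these data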
MDM2 E3 inh – MDM2-luciferase reporter signal enhancers, primary screen, MDM2 E3 ligase inhibitor project, cell-based, luminescence, 1536-well | AID 1230, 2008 | signal enhancement, % at 5 µM | E3 ubiquitin-protein ligase Mdm2 (Homo sapiens), Q00987 | cell-based MDM2 ubiquitination luciferase reporter, 2 h; 0 = plate control, 100 = twice control, blank-subtracted | 210,000 tested, 0.11% active;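 active = signal enhancement of 30% or more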;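 note: luminescence tracks abundance of the self-degrading MDM2-luciferase fusion protein; higher signal means inhibition of MDM2 E3 ligase activity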
Target sequence (Q00987 whole entry, looked up, the tested form may be a part): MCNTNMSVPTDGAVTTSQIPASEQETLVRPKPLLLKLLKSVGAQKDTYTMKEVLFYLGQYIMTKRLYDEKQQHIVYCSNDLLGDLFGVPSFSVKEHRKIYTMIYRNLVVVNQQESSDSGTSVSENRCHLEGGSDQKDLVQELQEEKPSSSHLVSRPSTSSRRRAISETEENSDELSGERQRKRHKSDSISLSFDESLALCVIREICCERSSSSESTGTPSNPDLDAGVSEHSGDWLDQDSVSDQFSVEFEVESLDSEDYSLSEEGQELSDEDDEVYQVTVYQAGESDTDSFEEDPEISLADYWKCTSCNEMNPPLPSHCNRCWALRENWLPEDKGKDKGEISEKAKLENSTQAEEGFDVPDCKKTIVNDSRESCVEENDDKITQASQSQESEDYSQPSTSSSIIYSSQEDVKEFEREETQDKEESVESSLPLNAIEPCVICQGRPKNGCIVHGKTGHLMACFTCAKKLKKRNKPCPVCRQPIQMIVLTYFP
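test system = mammalian cells stably expressing self-ubiquitinating, self-degrading MDM2 E3–luciferase fusion | quantity = 2000 cells/well | incubation = cell settling 4 h, compound treatment 2 h, both 37 °C | signal = luminescence with SteadyLite reagent, 15 min at room temperature | evaluation = % enhancement relative to plate controls after blank subtraction | benchmarks = plate controls and plate blanks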
PERK inh – block of dimerizer-induced PERK translation repression, primary screen, PERK inhibitor project, CHO PERK-DD cells, SEAP luminescence, HTS; Eukaryotic translation initiation factor 2-alpha kinase 3 (Homo sapiens), Q9NZJ5; CHO PERK-DD fusion, SEAP luminescence translation reporter; inhibition, % at 5.6 µM; 220,000 tested, 0.17% active; AID 1416, 2008;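 active = inhibition above the mean inhibition of all tested compounds plus 3 SD, set separately per screening campaign, cut at about 2.9% in these data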;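 note: PERK kinase domain activated by AP20187 dimerizer at 100 nM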
NF-kB neuron act – activators of NF-kB expression in neurons, primary screen, cell-based, HTS. 190,000 tested, 1.6% active. AID 1239, 2008. human neuronal cells, NF-kB reporter expression; active compounds read high. fold change at 12.5 µM; in the data active = fold change above about 3.3
STAT1 activator – STAT1 signaling activators, primary screen, cell-based, HTS, luciferase reporter. AID 932, 2007. 200,000 tested, 2.6% active. activation (% of control), % at 5.5 µM. NIH 3T3 STAT1-luciferase reporter, IFN-gamma, luminescence; 100% = IFN-gamma alone, no compound;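 active = activation above the screen-wide mean activation plus 3 SD, cut at about 130% in these data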
AHR act – AHR activators, primary screen, cell-based, luminescence, luciferase reporter, human; AHR-responsive luciferase reporter cells; activation, % at 5 µM; 320,000 tested, 2.5% active; in the data active = activation above about 47%
Of the large screens only hits and unclear results are named; the others gave an inactive call.

O=[N+]([O-])c1ccc(/C=C/c2ccc3cccc([N+](=O)[O-])c3n2)cc1	AHR act 105.9
COc1ccccc1/C=C/C=N/NC(=O)Cc1cccn1C	none
Cc1ccnc(N/N=C/c2ccccc2)n1	STAT1 activator 145.1
NS(=O)(=O)Cc1noc2ccccc12	none (no result: APP 5'UTR act, MDM2 E3 inh, PERK inh, NF-kB neuron act, STAT1 activator)
CCOc1ccc(N(C)S(=O)(=O)c2ccc3[nH]cc(C(=O)NCCOC)c(=O)c3c2)cc1	none
COc1ccc(-c2cc(C#N)nc(N3CCN(C)CC3)n2)cc1	AHR act 73.5
COC(=O)Cc1ccc(NC(=S)NNC(=O)C2CC2)cc1	PERK inh 3.6 (no result: APP 5'UTR act, NF-kB neuron act, STAT1 activator)
COc1ccc(NC(=O)c2cc3cc(C)ccc3n2C)c(OC)c1	AHR act 58.7 (no result: APP 5'UTR act, MDM2 E3 inh, PERK inh, NF-kB neuron act, STAT1 activator)
CCOc1ccc(NC(=O)/C=C/c2ccccc2)c([N+](=O)[O-])c1	STAT1 activator 131
Cc1ccc(C2=C/C(=C/c3cccs3)C(=O)O2)cc1	none
O=C(c1cccc([N+](=O)[O-])c1)N1CCN(S(=O)(=O)/C=C/c2ccccc2)CC1	none (no result: APP 5'UTR act, MDM2 E3 inh, PERK inh, NF-kB neuron act, STAT1 activator)
COc1ccc(NC(=O)Nc2nnc(-c3ccccc3F)s2)cc1	AHR act 71.5
Cc1ccc2nc3ccc(N4CCCC4)nn3c(=O)c2c1	STAT1 activator 134
O=C(O)C1C2C=CC(C2)C1C(=O)NCc1ccc(Cl)c(Cl)c1 (stereo unspecified)	none
Cc1cnc(C(=O)Nc2ccc(F)cc2)cn1	none
COc1ccccc1NC(=O)c1cnc(Nc2ccccc2OC)c2ccccc12	AHR act 73.2
COc1ccc(-c2[nH]c(-c3cccc(OC)c3)nc2SCC(=O)NC2CCCC2)cc1	AHR act 64.6 (no result: MDM2 E3 inh)
CCOc1ccc2c(c1)C(c1cccs1)=NNC(c1cccnc1)=N2	none
COc1ccc(S(=O)(=O)N(CC(=O)Nc2ccc3c(c2)OCO3)c2ccccc2OC)cc1	AHR act 47
Cc1cc(C)nc(NNS(=O)(=O)c2c(F)cc(F)cc2Br)n1	none (no result: APP 5'UTR act, MDM2 E3 inh, PERK inh, NF-kB neuron act, STAT1 activator)
COc1ccccc1N1Cc2ccc(OC)c(OC)c2C1=O	none (no result: APP 5'UTR act, MDM2 E3 inh, PERK inh, NF-kB neuron act, STAT1 activator)
O=C(CSc1ccc(-c2cccnc2)nn1)c1ccc([N+](=O)[O-])cc1	AHR act 58
Cc1ccc(-c2nc3cc(C)ccc3o2)cc1	APP 5'UTR act 175
CC(C)(C)OC(=O)NOCC(=O)N(Cc1ccccc1)CC(O)COc1ccccc1 (stereo unspecified)	none (no result: APP 5'UTR act, MDM2 E3 inh, PERK inh, NF-kB neuron act, STAT1 activator)
COc1cc(Nc2nc3ccccc3n3nnnc23)cc(OC)c1OC	none
CC(C)(C)c1ccc(-c2nc3cc(N)ccc3o2)cc1	none (no result: APP 5'UTR act, MDM2 E3 inh, PERK inh, NF-kB neuron act, STAT1 activator)
COC(=O)c1ccc(OCC(=O)c2ccccc2)cc1	NF-kB neuron act 4.1, STAT1 activator 139
COc1ccc2c(c1OC)C(=O)N(c1cccc(C)c1)C2	NF-kB neuron act 5.19, STAT1 activator 134.9
Cc1nc2nc(-c3ccccc3)nn2c(C)c1Cl	AHR act 55 (no result: MDM2 E3 inh, NF-kB neuron act)
CCCOc1ccc(C(=O)CCC(=O)NNC(=O)c2cccs2)cc1	none (no result: APP 5'UTR act, MDM2 E3 inh, PERK inh, NF-kB neuron act, STAT1 activator)
Cc1cc(NC(=O)Nc2ccc(Cl)cc2)no1	none (no result: APP 5'UTR act, MDM2 E3 inh, PERK inh, NF-kB neuron act, STAT1 activator)
COc1cccc(-c2cc(C(=O)Nc3cccc(O)c3)no2)c1	NF-kB neuron act 6.68
CCCOc1cccc(C(=O)Nc2cccc3ncccc23)c1	none (no result: APP 5'UTR act, MDM2 E3 inh, PERK inh, NF-kB neuron act, STAT1 activator)
CN1CCN(c2nc(C#N)cc(-c3ccccc3)n2)CC1	none
C/C(=N\NC(=O)c1ccc(Cl)cc1)c1cccs1	NF-kB neuron act 5.38 (no result: AHR act)
CC(C)(C)NC(=O)NC(=O)CN1CCN(S(=O)(=O)c2ccc3c(c2)OCCO3)CC1	none (no result: APP 5'UTR act, MDM2 E3 inh, NF-kB neuron act, STAT1 activator)
CCOC(=O)N1CCN(CC(=O)Nc2c(C(=O)OC)[nH]c3cc(C)ccc23)CC1	AHR act 64
C=CCNC(=S)Nc1c(C(=O)OC)[nH]c2cc(OC)ccc12	AHR act 77.2 (no result: APP 5'UTR act, NF-kB neuron act, STAT1 activator)
COc1ccc(NC(=O)c2oc3ccccc3c2C)c(OC)c1	AHR act 58
CCN=C1S/C(=C\c2ccc(-c3cccc(C(=O)O)c3)o2)C(=O)N1CC	APP 5'UTR act 185
C/C(=N\Nc1ccccn1)c1cccs1	STAT1 activator 136.6
O=C(COC(=O)c1cccc(C(=O)OCC(=O)NCc2ccc(F)cc2)n1)NCc1ccc(F)cc1	none
c1ccc2c(-c3nnc(SCc4cn5ccccc5n4)o3)c[nH]c2c1	none
CC(=O)Nc1ccc(NC(=O)CSc2nnc3ccc(-c4cccnc4)nn23)cc1	none (no result: APP 5'UTR act, MDM2 E3 inh, PERK inh, NF-kB neuron act, STAT1 activator)
COc1cccc(-c2cc(C(=O)Nc3ccccc3SC)no2)c1	STAT1 activator 129.2
Cc1cccc(NC(=O)Nc2cc(C)on2)c1	none
C(=N\Nc1nccc(-c2cccnc2)n1)/c1ccccc1	none (no result: APP 5'UTR act, NF-kB neuron act, STAT1 activator)
CCc1nnc(NC(=O)c2cc(-c3ccccn3)nc3ccc(Br)cc23)s1	AHR act 49 (no result: APP 5'UTR act, MDM2 E3 inh, PERK inh, NF-kB neuron act, STAT1 activator)
COc1ccc2nc3sc(C(=O)NCCN4CCc5ccccc5C4)cc3cc2c1	STAT1 activator 129
Cn1cccc1/C=N/NC(=O)c1sc2ccccc2c1Cl	STAT1 activator 131
COC(=O)c1ccc(-c2ccc(/C=N/N3C(=O)C4C5C=CC(CC5)C4C3=O)o2)cc1 (stereo unspecified)	STAT1 activator 132.1
CS(=O)(=O)c1cnc2c(S(=O)(=O)c3ccccc3)cnn2c1N	none
COc1ccc(NC(=O)CSc2nnc(-c3ccccn3)n2N)cc1Cl	AHR act 73.1
Cc1ccc(S(=O)(=O)/N=C(/c2ccccc2)N2CCOCC2)c(C)c1	none
COc1ccc(N(CC(=O)Nc2ccc3c(c2)OCO3)S(=O)(=O)c2ccccc2)cc1	none
